Assay results taken from article PMC3155308 (The EMBO Journal, 2011).
Changes are numbered by the printed parent chain. Names may count otherwise. Each block holds one molecule with its values, some of them ahead of it. Where no end group is shown, it is not given here.

Assays:
[1] = test system: myosin-X MyTH4–FERM cassette; experiment: Pull-down with GST-fused C-terminal tail peptides of α- and β-tubulins; format: binding, human; conditions: 20 mM Tris–HCl (pH 8.0), 50 mM NaCl, 1 mM DTT, 4°C, 30 min
Summary of the method: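 Purified MyTH4–FERM cassette was mixed with GST-fused α1A-tubulin (399–451) or β2B-tubulin (390–445) tail peptide in 20 mM Tris–HCl pH 8.0, 50 mM NaCl, 1 mM DTT at 4°C for 30 min. Glutathione-Sepharose was then added for 10 min at 4°C, with five washes. Elution used 20 mM glutathione in 50 mM Tris–HCl pH 8.0 with 150 mM NaCl, then SDS–PAGE.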

[2] = molecular target: T1, myosin-X MyTH4–FERM cassette K1647D/K1650D (human, UniProt Q9HD67 1486-2058, Δ20 deletion (residues 1872–1891) | K1647D | K1650D); experiment: pull-down
T1 sequence (looked up): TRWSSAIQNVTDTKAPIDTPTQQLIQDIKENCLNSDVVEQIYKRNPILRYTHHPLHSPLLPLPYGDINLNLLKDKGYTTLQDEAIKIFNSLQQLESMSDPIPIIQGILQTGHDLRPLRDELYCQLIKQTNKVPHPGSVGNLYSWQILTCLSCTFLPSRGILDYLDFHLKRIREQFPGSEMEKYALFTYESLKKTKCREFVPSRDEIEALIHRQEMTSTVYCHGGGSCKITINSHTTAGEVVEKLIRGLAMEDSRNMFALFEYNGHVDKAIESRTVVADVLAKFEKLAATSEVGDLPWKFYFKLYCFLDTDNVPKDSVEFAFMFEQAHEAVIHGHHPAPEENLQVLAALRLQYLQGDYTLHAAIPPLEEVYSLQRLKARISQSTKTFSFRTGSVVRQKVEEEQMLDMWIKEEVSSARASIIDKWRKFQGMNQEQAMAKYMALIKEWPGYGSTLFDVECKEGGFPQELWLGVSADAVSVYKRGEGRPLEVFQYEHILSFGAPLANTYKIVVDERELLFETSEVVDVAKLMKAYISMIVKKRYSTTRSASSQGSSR

[3] = molecular target: T2, myosin-X MyTH4–FERM cassette F2002K (human, UniProt Q9HD67 1486-2058, Δ20 deletion (residues 1872–1891) | F2002K); experiment: pull-down
T2 sequence (looked up): T1 sequence (looked up) with D162K, D165K, F497K

[4] = test system: C-terminal acidic tail peptide of β2B-tubulin; experiment: Pull-down of wild-type and mutated MyTH4–FERM cassettes with GST-tubulin tail; format: binding; conditions: SDS–PAGE
Summary of the method: (§1)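 Human myosin-X MyTH4–FERM cassette (wild type or site-directed mutants) was expressed in E. coli BL21Star(DE3) at 20°C with 0.1 mM IPTG. It was Ni-NTA purified, then His-tag cleaved with HRV3C, then run over cation exchange and gel filtration. GST bait was human DCC 1390–1447 or β2B-tubulin 390–445. Cassette and bait were mixed with glutathione-Sepharose at 4°C, washed, and eluates resolved by SDS–PAGE.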

DCC P3 peptide = experiment: Pull-down of wild-type and mutated MyTH4–FERM cassettes with GST-DCC P3 peptide; format: binding, human; conditions: SDS–PAGE
Summary of the method: as §1

DCC = experiment: Co-immunoprecipitation of DCC with myc-tagged myosin-X MyTH4–FERM; format: cell-based; conditions: HEK293T cells, anti-myc antibody, immunoblot

binding of tubulin C-terminal acidic tail peptides [1]: binds
Molecule: β-tubulin C-terminal acidic tail peptide: GST-fused C-terminal acidic tail peptide of β2B-tubulin (390–445) ({GST}-RRKAFLHWYTGEGMDEMEFTEAESNMNDLVSEYQQYQDATADEQGEFEEEEGEDEA; not fully specified)

binding of tubulin C-terminal acidic tail peptides [1]: binds
Molecule: α-tubulin C-terminal acidic tail peptide: GST-fused C-terminal tail peptide of α1A-tubulin (399–451)

binding result [3]: binds
B2: GST-fused β2B-tubulin C-terminal acidic tail peptide (390–445) (peptide, UniProt Q9BVA1 390-445, looked up)
chain: RRKAFLHWYTGEGMDEMEFTEAESNMNDLVSEYQQYQDATADEQGEFEEEEGEDEA
modifications: also: GST-fused (side not given here)

The next lines start with the molecule.

B1: GST-fused DCC P3 peptide (residues 1390–1447) (peptide, UniProt P43146 1390-1447, looked up)
chain: ARSPLLPVSVPTAPEVSEESHKPTEDSANVYEQDDLSEQMASLEGLMKQLNAITGSAF
binding result [2]: binds

B3: Myo-X (K1647D/K1650D) (protein)
chain: T1 sequence (looked up)
modifications: left off: His6, N-terminal, cleaved
binding to β2B-tubulin C-terminal tail peptide [4]: abolished binding | binding to DCC P3 peptide (DCC P3 peptide): only weakly affected binding | binding to DCC P3 peptide (DCC P3 peptide; listed as K1647D/K1650D): only a slight reduction in DCC binding

B4: Myo-X (F2002K) (protein)
chain: T1 sequence (looked up) with D162K, D165K, F497K
modifications: left off: His6, N-terminal, cleaved
binding to β2B-tubulin C-terminal tail peptide [4]: no effect on tubulin tail binding | binding to β2B-tubulin C-terminal tail peptide ([4]; listed as F2002K): no effect on binding to the tubulin tail | binding to DCC P3 peptide (DCC P3 peptide): abolished the binding | binding to DCC P3 peptide (DCC P3 peptide; listed as F2002K): abolished DCC binding

B5: myc–MyTH4–FERM(ΔC): residues 1486–1954, lacks subdomain C of the FERM domain (protein)
chain: TRWSSAIQNVTDTKAPIDTPTQQLIQDIKENCLNSDVVEQIYKRNPILRYTHHPLHSPLLPLPYGDINLNLLKDKGYTTLQDEAIKIFNSLQQLESMSDPIPIIQGILQTGHDLRPLRDELYCQLIKQTNKVPHPGSVGNLYSWQILTCLSCTFLPSRGILKYLKFHLKRIREQFPGSEMEKYALFTYESLKKTKCREFVPSRDEIEALIHRQEMTSTVYCHGGGSCKITINSHTTAGEVVEKLIRGLAMEDSRNMFALFEYNGHVDKAIESRTVVADVLAKFEKLAATSEVGDLPWKFYFKLYCFLDTDNVPKDSVEFAFMFEQAHEAVIHGHHPAPEENLQVLAALRLQYLQGDYTLHAAIPPLEEVYSLQRLKARISQSTKTFTPCERLEKRRTSFLEGTLRRSFRTGSVVRQKVEEEQMLDMWIKEEVSSARASIIDKWRKFQGMNQEQAMAKYMALIKEWPGYG
modifications: left off: myc, end not stated, kept
co-immunoprecipitation of DCC (DCC): no interaction

B6: myc-tagged myosin-X MyTH4–FERM cassette: myc-tagged full-length MyTH4–FERM cassette (residues 1486–2058) (protein)
chain: TRWSSAIQNVTDTKAPIDTPTQQLIQDIKENCLNSDVVEQIYKRNPILRYTHHPLHSPLLPLPYGDINLNLLKDKGYTTLQDEAIKIFNSLQQLESMSDPIPIIQGILQTGHDLRPLRDELYCQLIKQTNKVPHPGSVGNLYSWQILTCLSCTFLPSRGILKYLKFHLKRIREQFPGSEMEKYALFTYESLKKTKCREFVPSRDEIEALIHRQEMTSTVYCHGGGSCKITINSHTTAGEVVEKLIRGLAMEDSRNMFALFEYNGHVDKAIESRTVVADVLAKFEKLAATSEVGDLPWKFYFKLYCFLDTDNVPKDSVEFAFMFEQAHEAVIHGHHPAPEENLQVLAALRLQYLQGDYTLHAAIPPLEEVYSLQRLKARISQSTKTFTPCERLEKRRTSFLEGTLRRSFRTGSVVRQKVEEEQMLDMWIKEEVSSARASIIDKWRKFQGMNQEQAMAKYMALIKEWPGYGSTLFDVECKEGGFPQELWLGVSADAVSVYKRGEGRPLEVFQYEHILSFGAPLANTYKIVVDERELLFETSEVVDVAKLMKAYISMIVKKRYSTTRSASSQGSSR
modifications: left off: myc, end not stated, kept
co-immunoprecipitation of DCC (DCC): co-immunoprecipitation of DCC
